# Ins promoter up: MIN6 insulin promoter up-regulation; MIN6 insulin promoter-GFP reporter, high-content imaging; hits give high values; z-score at 5 µM; 0.3% of 190,000 active; AID 1625;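 active = z-score above 3 at 5 µM with at least 500 cells counted in the well; inconclusive = wells under 500 cells, flagged as cytotoxic or low count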
# beta cell repl: inducers of beta-cell replication in MIN6 cells; proliferation, % at 10 µM; 0.29% of 330,000 active; AID 2380; MIN6 cells proliferation, ATPlite luminescence, 48 h; cells starved in 0.2% serum; 100% = growth in 10% serum;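 active = compounds whose signal lies at least 3.5 SD above the mean of all wells on their plate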;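 note: 0% = DMSO-treated cells in low-serum medium and 100% = 10% serum control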
# SR-BI DiI inh: mouse SR-BI HDL lipid transfer inhibition. 0.96% of 320,000 active. Q61009. ldlA[mSR-BI] CHO cells, DiI-HDL uptake fluorescence, 3 h. inhibition, % at 12.5 µM;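 active = mean replicate inhibition of at least 70% and a set share of replicates each scoring 70 or more; inconclusive = meets just one of the two criteria; inactive = fails both criteria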;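 note: 0% = median of neutral control wells and 100% = median of positive control wells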
# SR-BI uptake up: SR-BI HDL lipid transfer activation; CHO ldlA[mSR-BI] cells, DiI-HDL uptake fluorescence, 3 h; 100 = double the neutral-control signal; activation, % at 12.5 µM; 0.096% of 320,000 active;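 active = mean replicate activation of at least 60% and every replicate at or above 60%; inconclusive = mean or all-replicate condition met, but not both; inactive = mean below 60% and not all replicates reaching 60%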;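 note: 0% = median plate neutral-control signal and 100% = twice that signal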
#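 material = CHO ldlA[mSR-BI] cells | medium = Ham's F12 with 0.5% BSA, HEPES 25 mM, pH 7.4 | reagent = fluorescent DiI-HDL, 10 µg/mL final | compound dosing = single-point compound dose | incubation = 3 h, 37 °C | measured by = bottom-read fluorescence, 550/595 nm | measure = HDL uptake via cellular fluorescence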
# HTR2A ag: agonists of mouse serotonin 5-HT2A receptor (HTR2A) | P35363 | 0.66% of 360,000 active | activation, % at 7.6 µM | CHO-K1 mHTR2A beta-arrestin complementation, luminescence; percent of 30 µM serotonin response;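 active = activation above a run cutoff, the mean activation of all tested compounds plus 3 SD, cut at about 14% in these data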;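 note: 0% = plate median of compound wells and 100% = 30 µM serotonin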
# Target sequence (P35363 whole entry, looked up): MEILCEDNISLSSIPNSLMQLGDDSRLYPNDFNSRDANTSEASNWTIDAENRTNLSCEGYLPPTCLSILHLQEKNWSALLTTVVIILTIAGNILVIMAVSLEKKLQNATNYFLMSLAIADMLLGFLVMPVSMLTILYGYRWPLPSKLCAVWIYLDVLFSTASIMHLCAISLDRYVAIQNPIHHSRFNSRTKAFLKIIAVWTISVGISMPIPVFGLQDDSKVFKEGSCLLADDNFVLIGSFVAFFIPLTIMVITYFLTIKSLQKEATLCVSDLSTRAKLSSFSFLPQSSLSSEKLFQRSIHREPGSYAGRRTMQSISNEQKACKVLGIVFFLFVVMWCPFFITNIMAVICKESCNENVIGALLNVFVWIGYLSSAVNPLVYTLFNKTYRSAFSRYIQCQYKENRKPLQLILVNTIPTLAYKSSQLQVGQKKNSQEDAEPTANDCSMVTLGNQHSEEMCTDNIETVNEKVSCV
# Calb FLC: C. albicans growth modulation with fluconazole. growth inhibition, % (test concentration not listed). C. albicans CaCi-2 + fluconazole, Alamar Blue growth, 48 h. 0.57% of 300,000 active. AID 1979;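 active = growth inhibition above about 58% in most replicates, limit read from the data, passing the limit was not always enough; inconclusive = exactly half the replicates above a set limit; inactive = most replicates below a set limit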;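 note: all wells also contain fluconazole at 8 µg/ml as a sub-toxic cotreatment; 0% = median of DMSO wells and 100% = median of geldanamycin control wells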
# MOR ag counter: OPRM1 agonism in mouse HTR2A counterscreen. 5.3% of 2,300 active. shares compounds with HTR2A ag. U2OS OPRM1 beta-arrestin PathHunter, luminescence; DMSO 0%, DAMGO 9.3 µM 100%. activation, % at 9.3 µM;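 active = mean activation above the mean of DMSO-only wells plus 3 SD, cut at about 0.5% in these data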
# m5-HT2A ag conf: mouse HTR2A agonism confirmed | shares compounds with HTR2A ag | CHO-K1 PathHunter beta-arrestin recruitment, luminescence; DMSO 0%, 30 µM serotonin 100% | activation, % at 7.6 µM | 19% of 2,300 active;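 active = mean activation across triplicates above the hit threshold derived in the original primary screen, cut at about 15% in these data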
# The depositor's hits bear a star; ? = inconclusive; . = no result given. In the library only some 2.4% were active in any assay of this set; here they are far more common.
SMILES,Ins promoter up,beta cell repl,SR-BI DiI inh,SR-BI uptake up,HTR2A ag,Calb FLC,MOR ag counter,m5-HT2A ag conf
Cc1cc(C)c(C#N)c(OCC2CCCO2)n1 (stereo not given),.,.,.,.,15*,.,-1,-1
O=C(Nc1nc(-c2ccncc2)cs1)c1ccc(S(=O)(=O)N2CCOCC2)cc1,-1,-4,-1,1,0,32,.,.
CCCOc1nc2c(c(=O)n(C)c(=O)n2C)n1CCC,.,-2,-3,3,3,-6,.,.
Cc1cc2oc3ccc(NCCCN4CCOCC4)cc3c(=O)c2cc1C,.,-8,13,-13,-7,-9,.,.
Cn1c(N)c(C(=O)Nc2c(Cl)cccc2Cl)sc1=S,-0.25,0,13,-13,20*,30,0,1
O=C(CCC(=O)c1ccccc1)NCCc1c[nH]c2ccccc12,-0.03,0,-15,15,21*,4,-1,11
Cc1cccc(OCCC(=O)NNC(=O)Cn2nc(C)cc2C)c1,.,-2,-8,8,1,.,.,.
CCS(=O)(=O)C1=NN2C(=N)/C(=C\c3ccc(SCc4ccco4)o3)C(=O)N=C2S1,2,.,-91,?,18*,-7,2.2*,13
N#Cc1ccc(Sc2ccccn2)c([N+](=O)[O-])c1,-0.02,-1,-11,11,15*,-14,0,-4
CCOc1ccc(NC(=O)Cn2c(=O)oc3cc(Cl)ccc32)cc1,.,-4,-2,2,-8,4,.,.
CC1CN(C(=S)NC(=O)c2cccc([N+](=O)[O-])c2)CC(C)O1 (stereo not given),1.5,0,.,.,-4,4,.,.
O=C(NC(=S)Nc1ccccn1)c1cccc([N+](=O)[O-])c1,-1.7,-3,5,-5,27*,-10,-1,-4
O=C(CCS(=O)(=O)c1ccccc1)Nc1nc2c(s1)COc1ccccc1-2,-0.94,-7,29,-29,22*,-1,0,-5
CCCCN(C(=O)c1cccc2c(=O)c(C)c(-c3ccccc3)oc12)c1ccccc1,.,.,4,-4,38*,-4,0,10
O=C(NCc1ccc(F)cc1)C(=O)NCC1OCCN1C(=O)c1ccc(Cl)cc1 (stereo not given),-0.03,1,-12,12,24*,9,-1,-4
CCOC(=O)CSc1nc2sc3c(c2c(=O)n1CC)CC(C)(C)OC3,0.59,4,20,-20,23*,6,0,-1
COC(=O)c1ccc(CSc2ccccc2NC(=S)Nc2cccc(SC)c2)o1,.,.,.,.,-8,.,.,.
Cc1nc2ccccc2c(=O)n1/N=C/c1cccnc1,-0.28,0,-22,22,15*,6,-1,-1
Cc1cc(=O)[nH]c(SCC(=O)Nc2ccc(F)c([N+](=O)[O-])c2)n1,0.36,-5,2,-2,28*,4,0,-2
Cc1cccc(N2CCN(S(=O)(=O)c3ccc4c(c3)CCCN4C(=O)C3CCC3)CC2C)c1 (stereo not given),.,-2,10,-10,14,-10,.,.
Cc1ccc2nc(C(=O)N3CCCC(Nc4ccc(F)cc4)C3)cn2c1 (stereo not given),.,4,-15,15,-1,3,.,.
COc1ccc(OC)c(S(=O)(=O)N/N=C\c2ccc3c(c2)OCO3)c1,.,-2,-17,17,17*,-5,-1,-1
CN(C)c1nc(-c2ccccn2)nnc1-c1ccccc1,-2.6,0,32,-32,-3,-2,.,.
COc1ccccc1NC(=O)Nc1nc(CC(=O)N2CCN(c3ccccc3F)CC2)cs1,.,-6,80*,-80,15*,-9,0,0
COc1ccc(NC(=O)CSc2nc3ccccc3c(=O)n2CCCN2CCOCC2)c(OC)c1,.,2,34,-34,39*,8,-1,12
SMILES,Ins promoter up,beta cell repl,SR-BI DiI inh,SR-BI uptake up,HTR2A ag,Calb FLC,MOR ag counter,m5-HT2A ag conf
Cc1ccc2nc(NC(=O)CSCC(=O)Nc3cc(C)on3)sc2c1,.,-1,4,-4,19*,.,-1,-1
CP(C)(=O)CCP(=O)(c1ccccc1)c1ccccc1,0,0,-22,22,-2,7,.,.
O=c1oc2cc(OCc3ccc(F)cc3F)ccc2cc1-c1ccc2ccccc2n1,0,1,.,.,.,5,.,.
O=C(NC(=S)NC1CCCCCCCCCCC1)c1cccnc1,2.1,-4,48,-48,17*,2,0,1
CN(Cc1ccccc1)C(=O)c1csc([C@@H]2C[C@H](O)[C@@H](CO)O2)n1,.,.,.,.,1,.,.,.
Clc1ccc(CN2CCN(c3ncccn3)CC2)c(Cl)c1,.,-4,-19,19,16*,-6,0,103*
O=C(NCCc1cccs1)Nc1nnc([C@H]2C[C@H](O)[C@@H](CO)O2)s1,.,.,.,.,-2,.,.,.
O=C(OCc1cc(=O)n2ccsc2n1)c1ccc(OC(F)F)cc1,.,0,-3,3,4,.,.,.
COc1cccc(C(=O)c2c(-c3ccccc3)ncc3cc(OC)c(OC)cc23)c1,.,.,-5,5,2,.,.,.
COc1ccc(-c2cc(C3CC3)nc(SCC(=O)c3cccs3)c2C#N)cc1,0.33,-3,66,-66,-3,6,.,.
O=C1C2CCCN2C(=O)N1CCCCN1CCN(c2ccccc2)CC1 (stereo not given),0.18,-2,-38,38,15*,3,-1,47*
CCN(Cc1ccccc1)C(=O)CSc1n[nH]c(N)n1,.,-3,-20,20,1,1,.,.
CC(=O)c1c(C)[nH]c(C(=O)Nc2ccc(C)c(S(=O)(=O)N(C)C)c2)c1C,-0.28,.,63,-63,-4,42,.,.
CC(=O)N1CCc2cc(C(=O)CN3CCN(c4cccc(Cl)c4)CC3)ccc21,-0.33,0,44,-44,25*,-1,-1,90*
O=C(COC(=O)c1ccccc1O)Nc1ccc(N2CCOCC2)cc1,.,2,0,0,1,.,.,.
Clc1ccc(CN2CCN(c3ncccn3)CC2)cc1Cl,.,-3,-4,4,27*,23,0,112*
O=C(c1ccc(F)cc1)c1cnc(Nc2ccccc2)s1,-1.8,-4,15,-15,2,-4,.,.
